What is called IC50 is the concentration that gives 50% inhibition. What is called GI50 is the concentration giving 50% growth inhibition. The low end stands for greater sensitivity of the cells, the high end for lower sensitivity of the cells.

Here are results for 26 molecules from ChEMBL document CHEMBL1914404, “Synthesis and biochemical evaluation of δ(2)-isoxazoline derivatives as DNA methyltransferase 1 inhibitors” (J Med Chem, 2011).

Assay [1] concerns the target T1, DNA (cytosine-5)-methyltransferase 1 (Homo sapiens, UniProt P26358). Briefly: Inhibition of human recombinant DNMT1 expressed in Sf9 cells assessed as remaining activity at 2 mM after 3 hrs by scintillation counting in presence of [3H]S-adenosyl methionine. In outline: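 Single-point screen at 2 mM (compounds in DMSO, DMSO control) against 500 nM Sf9-expressed human DNMT1, hemimethylated oligo 0.4 μM, 0.7 μM [3H]AdoMet, pH 7.5 Tris buffer, 37 °C for 3 h; filter-bound tritium counted. Relative enzyme activity (% of control) as mean of three measurements with SD; inhibition >20% scored positive.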

The target of assay [2] is T1, DNA (cytosine-5)-methyltransferase 1. The experiment in a line: Inhibition of human recombinant DNMT1 expressed in Sf9 cells assessed as incorporation of [3H]S-adenosyl methionine into hemimethylated oligonucleotide substrate after 3 hrs by scintillation counting.
In assay [3] the test system is HCT-116. The experiment in a line: Antiproliferative activity against human HCT116 cells after 72 hrs by trypan blue staining. It is filed as functional. To be noted: HCT-116, 72 h. In outline: (§1)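 HCT116 colon carcinoma cells incubated 72 h with test compound at 300, 500 and 750 μM, azacytidine 1 μM as positive control, DMSO alone as control.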
Assay [4] addresses T1, DNA (cytosine-5)-methyltransferase 1. The experiment in a line: Selectivity ratio of IC50 for procaine to compound for human recombinant DNMT1 expressed in Sf9 cells assessed as incorporation of [3H]S-adenosyl methionine into hemimethylated oligonucleotide substrate after 3 hrs by scintillation counting.
The target is the same in assay [5]. Briefly: Non-competitive inhibition of human recombinant DNMT1 expressed in Sf9 cells using oligonucleotide as substrate after 1 hr by scintillation counting. The method in brief:
(§2)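 Mode-of-inhibition assay: standard DNMT1 filter assay (500 nM enzyme) modified with inhibitor fixed at 150 μM and 1 h at 37 °C; either [3H]SAM or the oligo substrate concentration increased while the other held. Activity with inhibitor under standard conditions set as 100% inhibition; curves interpreted by the Lai and Wu model.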

Assay [6] shares this target. The experiment in a line: Competitive inhibition of human recombinant DNMT1 expressed in Sf9 cells using [3H]S-adenosyl methionine as substrate at 150 uM after 1 hr by scintillation counting. The method in brief: as §2
Assay [7] has as its system HCT-116. Briefly: Antiproliferative activity against human HCT116 cells assessed as growth inhibition by measuring proliferation rate after 72 hrs by trypan blue staining. It is filed as functional, cell-based. In outline: as §1
For assay [8], the system named is HCT-116. Briefly: Antiproliferative activity against human HCT116 cells assessed as growth inhibition by measuring doubling time after 72 hrs by trypan blue staining. It counts as functional, cell-based. The method in brief: as §1

Activity calls are given as the source filed them. The rule behind the calls is not given here.

T1 sequence (P26358 whole entry): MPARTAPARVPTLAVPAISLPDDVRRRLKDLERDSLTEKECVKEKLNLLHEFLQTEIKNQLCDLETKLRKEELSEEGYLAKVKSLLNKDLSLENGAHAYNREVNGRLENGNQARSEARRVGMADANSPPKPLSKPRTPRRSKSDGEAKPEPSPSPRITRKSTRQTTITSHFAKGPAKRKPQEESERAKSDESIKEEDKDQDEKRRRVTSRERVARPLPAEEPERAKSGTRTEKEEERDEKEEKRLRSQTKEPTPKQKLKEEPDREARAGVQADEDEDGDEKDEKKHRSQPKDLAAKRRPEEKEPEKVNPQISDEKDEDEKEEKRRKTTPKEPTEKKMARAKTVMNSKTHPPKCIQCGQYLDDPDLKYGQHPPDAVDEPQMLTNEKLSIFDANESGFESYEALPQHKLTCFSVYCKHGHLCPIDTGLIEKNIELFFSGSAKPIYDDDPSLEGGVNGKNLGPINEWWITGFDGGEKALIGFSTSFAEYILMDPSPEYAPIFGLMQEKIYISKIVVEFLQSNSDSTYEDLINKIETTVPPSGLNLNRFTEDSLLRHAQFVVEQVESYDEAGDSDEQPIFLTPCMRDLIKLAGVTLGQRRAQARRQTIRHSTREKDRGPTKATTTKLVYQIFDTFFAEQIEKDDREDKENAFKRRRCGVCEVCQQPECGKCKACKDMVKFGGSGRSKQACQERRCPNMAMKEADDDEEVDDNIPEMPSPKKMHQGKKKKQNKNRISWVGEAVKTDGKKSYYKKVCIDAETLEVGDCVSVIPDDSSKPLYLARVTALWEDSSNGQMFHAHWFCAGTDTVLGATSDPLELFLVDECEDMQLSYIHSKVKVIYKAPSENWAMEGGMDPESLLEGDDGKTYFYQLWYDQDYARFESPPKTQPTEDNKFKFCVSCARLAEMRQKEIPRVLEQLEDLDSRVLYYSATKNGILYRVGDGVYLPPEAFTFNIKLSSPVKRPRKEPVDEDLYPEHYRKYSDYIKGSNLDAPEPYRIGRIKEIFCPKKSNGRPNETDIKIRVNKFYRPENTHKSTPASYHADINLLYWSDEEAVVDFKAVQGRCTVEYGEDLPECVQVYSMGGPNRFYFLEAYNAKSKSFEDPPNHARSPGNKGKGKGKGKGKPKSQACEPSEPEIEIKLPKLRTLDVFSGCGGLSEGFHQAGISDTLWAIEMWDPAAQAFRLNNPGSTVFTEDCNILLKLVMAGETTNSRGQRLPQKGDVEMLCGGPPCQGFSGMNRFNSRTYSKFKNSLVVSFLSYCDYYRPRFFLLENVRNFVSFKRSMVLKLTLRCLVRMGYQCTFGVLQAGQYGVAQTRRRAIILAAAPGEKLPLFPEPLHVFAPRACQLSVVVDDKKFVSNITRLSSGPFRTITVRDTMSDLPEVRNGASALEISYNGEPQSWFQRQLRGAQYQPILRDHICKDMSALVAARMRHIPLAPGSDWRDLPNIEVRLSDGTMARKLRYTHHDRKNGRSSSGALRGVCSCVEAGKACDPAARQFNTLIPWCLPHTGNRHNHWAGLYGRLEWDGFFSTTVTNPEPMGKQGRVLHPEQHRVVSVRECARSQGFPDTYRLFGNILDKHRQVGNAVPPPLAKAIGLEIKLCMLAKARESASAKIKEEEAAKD

Turning to `Cc1ccc(S(=O)(=O)Oc2ccc(C3=NOC(CN(C)C)C3)cc2)cc1` (configuration not stated), the Activity in assay [1] worked out at 90.6%. Still for that read-out and setting: the value for `CN(C)CC1CC(Cc2ccccc2)=NO1` (configuration not stated) was 17.1%.

Consider `CN(C)CC1CC(c2ccc(O)cc2)=NO1` (configuration not stated), for which, in assay [1], the Activity was 88%. Still for that read-out and setting: in the case of `CN(C)CC1CC(c2ccccc2)=NO1` (configuration not stated) it was “inactive”; in that of `CN1CC2ON=C(Cc3ccc(N)cc3)C2C1` (configuration not stated), 3.3%. Turning to `CN1CC2ON=C(Cc3ccc([N+](=O)[O-])cc3)C2C1` (configuration not stated), the Activity in assay [1] was determined as 3.8%. The IC50 in assay [2] was 310 µM. For `CN(C)CC1CC(c2ccc(N)cc2)=NO1` (configuration not stated), the Activity in assay [1] was determined as 20.2%. In assay [2], the 50% inhibitory concentration (IC50) is 270 µM. With `CN(C)CC1CC(c2ccc([N+](=O)[O-])cc2)=NO1` (configuration not stated), it took 360 µM to inhibit growth with HCT-116 [3] by half (GI50). In addition, the Ratio IC50 in assay [4] is 10. For the same molecule, the Activity in assay [1] worked out at 0.3%. Further, the inhibition result in assay [5] and in assay [6] was “Active” each time. In addition, the half-maximal inhibitory concentration (IC50) in assay [2] is 150 µM. Consider `CN(C)CC1CC(c2ccc(C(=O)O)cc2)=NO1` (configuration not stated), for which the Activity in assay [1] turned out to be 23%.

Consider `CN(C)CC1CC(Cc2ccc([N+](=O)[O-])cc2)=NO1` (configuration not stated), for which the Activity in assay [1] worked out at 14.8%. Besides, in assay [2], the IC50 was 1600 µM.

As to `CN1CC2ON=C(c3ccc(O)cc3)C2C1` (configuration not stated), the outcome in assay [1] was inactive.

For `CN1CC2ON=C(c3ccc([N+](=O)[O-])cc3)C2C1` (configuration not stated), in assay [1], the Activity came to 34.9%. As to `COc1ccc(C2=NOC(CN(C)C)C2)cc1` (configuration not stated), the Activity in assay [1] was 3.3%. Take `CN1CC2ON=C(Cc3ccccc3)C2C1` (configuration not stated): the Activity in assay [1] was 84%.

Consider `CN1CC2ON=C(c3ccc(C(=O)O)cc3)C2C1` (configuration not stated), for which the outcome in assay [1] was inactive.

Regarding `CN(C)CC1CC(Cc2ccc(N)cc2)=NO1` (configuration not stated), in assay [1], the Activity is 28.3%.

Take `COc1ccc(CC2=NOC3CN(C)CC23)cc1` (configuration not stated): the Activity in assay [1] turned out to be 1.7%. Besides, in assay [2], the IC50 stood at 1130 µM. With `COc1ccc(CC2=NOC(CN(C)C)C2)cc1` (configuration not stated), the outcome in assay [1] was inactive. Same read-out and setting: in the case of `CN1CC2ON=C(c3ccccc3)C2C1` (configuration not stated) it was “inactive”. Same read-out and setting: the value for `COc1ccc(C2=NOC3CN(C)CC23)cc1` (configuration not stated) was 95.6%. As for `CCN(CC)CCOC(=O)c1ccc(N)cc1`, the outcome in assay [1] was inactive. The same measure, in the same setting: the value for `O=C(O)[C@H](Cc1c[nH]c2ccccc12)N1C(=O)c2ccccc2C1=O` was “inactive”. For `CN1CC2ON=C(c3ccc(N)cc3)C2C1` (configuration not stated), in assay [1], the Activity was 5.1%. Also, the IC50 in assay [2] turned out to be 570 µM. Regarding `Nc1ncnc2c1ncn2[C@@H]1O[C@H](CSCC[C@H](N)C(=O)O)[C@@H](O)[C@H]1O`, the Activity in assay [1] stood at 0.5%. Regarding `Cc1ccc(S(=O)(=O)Oc2ccc(C3=NOC4CN(C)CC34)cc2)cc1` (configuration not stated), in assay [1], the Activity was found to be 18.6%.

Take `O=[N+]([O-])c1ccc(C2=NC[C@H](CN3CCCC3)O2)cc1`: the “growth inhibition (GI)” value with HCT-116 [7] and with HCT-116 [8] was “inactive” throughout.
